Results reported in ChEMBL document CHEMBL2046372, “Design and synthesis of pyrrolo[3,2-d]pyrimidine human epidermal growth factor receptor 2 (HER2)/epidermal growth factor receptor (EGFR) dual inhibitors: exploration of novel back-pocket binders” (J Med Chem, 2012).

Columns and labels:
[1] = target: T1, Tyrosine-protein kinase Lyn (Homo sapiens, UniProt P07948); assay: Inhibition of Lyn B using ATP preincubated with compound for 5 mins measured after 10 mins
[2] = target: Tyrosine-protein kinase CSK (Homo sapiens, UniProt P41240); assay: Inhibition of CSK using ATP preincubated with compound for 5 mins measured after 10 mins
[3] = target: Receptor tyrosine-protein kinase erbB-4 (Homo sapiens, UniProt Q15303); assay: Inhibition of N-terminus peptide-tagged human recombinant HER4 expressed using baculovirus infection system using [gamma-33P]-ATP preincubated with compound for 5 mins measured after 10 mins by scintillation counting
CYP3A4 = CYP3A4 (Homo sapiens, UniProt P08684); assay: Inhibition of CYP3A4 at 10 uM after 15 mins; format: ADME
[4] = target: Platelet-derived growth factor receptor alpha (Homo sapiens, UniProt P16234); assay: Inhibition of PDGFRalpha using ATP measured after 30 mins
[5] = target: Proto-oncogene tyrosine-protein kinase Src (Homo sapiens, UniProt P12931); assay: Inhibition of Src using ATP preincubated with compound for 5 mins measured after 10 mins
Proto-oncogene tyrosine-protein kinase Src, sequence (P12931 2-536 limits assumed): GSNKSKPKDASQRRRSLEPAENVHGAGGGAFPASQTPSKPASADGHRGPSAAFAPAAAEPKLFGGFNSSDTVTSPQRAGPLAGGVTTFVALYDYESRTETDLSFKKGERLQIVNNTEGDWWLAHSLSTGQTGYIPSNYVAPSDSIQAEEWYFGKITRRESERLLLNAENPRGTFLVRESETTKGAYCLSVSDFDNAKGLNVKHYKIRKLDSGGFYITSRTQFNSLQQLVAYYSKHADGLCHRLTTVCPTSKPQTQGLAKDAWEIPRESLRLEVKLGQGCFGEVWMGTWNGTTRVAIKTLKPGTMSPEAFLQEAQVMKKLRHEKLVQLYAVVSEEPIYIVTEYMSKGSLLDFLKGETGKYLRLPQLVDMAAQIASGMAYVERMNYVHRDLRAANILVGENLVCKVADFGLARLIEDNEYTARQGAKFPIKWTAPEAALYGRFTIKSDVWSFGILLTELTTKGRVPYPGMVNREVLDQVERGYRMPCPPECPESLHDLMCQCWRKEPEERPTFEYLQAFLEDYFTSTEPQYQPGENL

BT-474 = assay: Growth inhibition of human BT474 cells overexpressing HER2 gene after 5 days; format: functional; conditions: BT-474, 120 h
Aurora kinase B = Aurora kinase B (Homo sapiens, UniProt Q96GD4); assay: Inhibition of N-terminal 6xHis tagged Aurora B kinase expressed using baculovirus expression system using [gamma-33P]ATP
[6] = target: Serine/threonine-protein kinase B-raf (Homo sapiens, UniProt P15056); assay: Inhibition of N-terminus FLAG-tagged B-raf expressed in baculovirus expression system using [gamma-33P]-ATP measured after 60 mins by scintillation counting
Serine/threonine-protein kinase B-raf, sequence (P15056 whole entry): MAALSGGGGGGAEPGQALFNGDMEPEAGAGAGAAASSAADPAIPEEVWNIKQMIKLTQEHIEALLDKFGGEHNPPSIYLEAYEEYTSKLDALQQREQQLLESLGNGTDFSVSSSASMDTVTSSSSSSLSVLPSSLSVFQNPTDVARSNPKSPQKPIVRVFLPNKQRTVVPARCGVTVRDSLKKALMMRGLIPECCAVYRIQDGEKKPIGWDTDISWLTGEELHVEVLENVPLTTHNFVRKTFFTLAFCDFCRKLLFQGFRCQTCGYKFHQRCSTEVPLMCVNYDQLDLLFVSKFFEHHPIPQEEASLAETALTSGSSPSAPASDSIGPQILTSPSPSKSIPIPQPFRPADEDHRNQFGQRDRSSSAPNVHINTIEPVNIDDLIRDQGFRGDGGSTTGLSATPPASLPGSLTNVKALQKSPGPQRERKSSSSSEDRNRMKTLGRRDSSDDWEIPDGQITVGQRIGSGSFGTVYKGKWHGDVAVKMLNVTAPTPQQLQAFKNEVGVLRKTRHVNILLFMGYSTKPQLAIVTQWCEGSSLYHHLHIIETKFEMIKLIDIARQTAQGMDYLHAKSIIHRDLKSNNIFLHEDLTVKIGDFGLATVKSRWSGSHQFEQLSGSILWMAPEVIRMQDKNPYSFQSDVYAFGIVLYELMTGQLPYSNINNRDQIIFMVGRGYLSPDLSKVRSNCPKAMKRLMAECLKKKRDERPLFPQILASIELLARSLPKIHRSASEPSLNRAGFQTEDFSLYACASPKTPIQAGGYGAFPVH

Angiopoietin-1 receptor = Angiopoietin-1 receptor (Homo sapiens, UniProt Q02763); assay: Inhibition of TIE2 using ATP preincubated with compound for 5 mins measured after 10 mins
[7] = target: Mitogen-activated protein kinase kinase kinase 1 (Homo sapiens, UniProt Q13233); assay: Inhibition of C-terminus FLAG-tagged MEKK1 expressed in baculovirus expression system using [gamma-33P]-ATP measured after 60 mins by scintillation counting
CAL-27 = assay: Antitumor activity against human CAL27 cells overexpressing EGFR gene xenografted in nude mouse assessed as tumor growth regression at 100 mg/kg, po BID for 14 days relative to control; format: functional
How it was run: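 CAL27 human head and neck cancer (EGFR-overexpressing) xenografts in mice were dosed orally at 100 mg/kg. Efficacy was expressed as tumor/control ratio (T/C) against vehicle control.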

[8] = target: Mitogen-activated protein kinase 3 (Homo sapiens, UniProt P27361); assay: Inhibition of N-terminus FLAG-tagged Erk1 expressed in baculovirus expression system using [gamma-33P]-ATP measured after 60 mins by scintillation counting
Mitogen-activated protein kinase 3, sequence (P27361 whole entry): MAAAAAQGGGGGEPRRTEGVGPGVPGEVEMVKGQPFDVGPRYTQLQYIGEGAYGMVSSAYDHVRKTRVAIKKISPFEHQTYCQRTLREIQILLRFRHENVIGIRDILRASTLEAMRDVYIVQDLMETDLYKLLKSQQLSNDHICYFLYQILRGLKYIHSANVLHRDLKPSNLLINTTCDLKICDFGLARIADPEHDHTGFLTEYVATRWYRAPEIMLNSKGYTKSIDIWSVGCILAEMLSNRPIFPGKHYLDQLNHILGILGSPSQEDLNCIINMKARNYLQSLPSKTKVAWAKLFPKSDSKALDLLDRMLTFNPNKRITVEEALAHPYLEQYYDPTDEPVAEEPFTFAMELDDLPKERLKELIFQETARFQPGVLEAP

[9] = target: Dual specificity mitogen-activated protein kinase kinase 5 (Homo sapiens, UniProt Q13163); assay: Inhibition of N-terminus FLAG-tagged MEK5 expressed in baculovirus expression system using [gamma-33P]-ATP measured after 30 mins by scintillation counting
[10] = target: Platelet-derived growth factor receptor beta (Homo sapiens, UniProt P09619); assay: Inhibition of PDGFRbeta using ATP measured after 60 mins
Platelet-derived growth factor receptor beta, sequence (P09619 whole entry, the tested form may be a part): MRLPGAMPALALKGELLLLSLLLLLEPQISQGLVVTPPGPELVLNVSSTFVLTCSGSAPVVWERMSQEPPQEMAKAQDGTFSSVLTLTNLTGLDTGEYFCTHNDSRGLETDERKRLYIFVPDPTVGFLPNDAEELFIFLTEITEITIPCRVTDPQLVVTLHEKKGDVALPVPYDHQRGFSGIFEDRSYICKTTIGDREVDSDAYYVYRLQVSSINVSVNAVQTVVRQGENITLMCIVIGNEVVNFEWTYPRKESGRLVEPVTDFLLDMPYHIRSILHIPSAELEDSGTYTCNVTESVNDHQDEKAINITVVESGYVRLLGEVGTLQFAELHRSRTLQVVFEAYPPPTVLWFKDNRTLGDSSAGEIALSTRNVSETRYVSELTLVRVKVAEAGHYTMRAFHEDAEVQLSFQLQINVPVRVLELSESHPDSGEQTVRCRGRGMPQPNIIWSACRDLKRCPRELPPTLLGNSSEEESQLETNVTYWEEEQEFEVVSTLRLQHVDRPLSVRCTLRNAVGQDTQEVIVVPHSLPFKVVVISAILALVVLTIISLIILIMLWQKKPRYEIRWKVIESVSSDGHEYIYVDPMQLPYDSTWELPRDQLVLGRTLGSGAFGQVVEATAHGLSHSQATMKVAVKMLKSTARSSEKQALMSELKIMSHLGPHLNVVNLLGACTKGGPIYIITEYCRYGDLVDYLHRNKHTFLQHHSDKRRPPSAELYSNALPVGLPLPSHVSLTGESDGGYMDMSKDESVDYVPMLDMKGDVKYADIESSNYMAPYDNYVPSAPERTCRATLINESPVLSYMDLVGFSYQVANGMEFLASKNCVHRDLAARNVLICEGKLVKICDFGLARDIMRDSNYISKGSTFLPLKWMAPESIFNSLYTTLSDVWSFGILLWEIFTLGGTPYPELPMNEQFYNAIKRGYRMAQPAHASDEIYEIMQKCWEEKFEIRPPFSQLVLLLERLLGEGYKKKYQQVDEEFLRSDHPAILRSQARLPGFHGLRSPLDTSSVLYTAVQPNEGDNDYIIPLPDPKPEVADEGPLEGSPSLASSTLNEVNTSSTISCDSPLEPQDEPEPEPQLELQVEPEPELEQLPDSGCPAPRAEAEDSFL

[11] = target: Dual specificity mitogen-activated protein kinase kinase 1 (Homo sapiens, UniProt Q02750); assay: Inhibition of N-terminus GST -fused MEK1 expressed using baculovirus infection system using [gamma-33P]ATP preincubated with compound for 5 mins measured after 30 mins by scintillation counting
[12] = target: Fibroblast growth factor receptor 1 (Homo sapiens, UniProt P11362); assay: Inhibition of FGFR1 using ATP preincubated with compound for 5 mins measured after 10 mins
[13] = Antitumor activity against human 4-1ST cells overexpressing HER2 gene xenografted in nude mouse assessed as tumor growth regression at 50 mg/kg, po BID for 14 days relative to control; format: functional
How it was run: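 Oral dosing at 50 mg/kg in mice bearing 4-1ST (HER2-overexpressing) tumor xenografts. Efficacy was expressed as tumor/control ratio (T/C). Significance versus control at day 14 was tested by one-tailed Shirley–Williams test.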

[14] = target: Mitogen-activated protein kinase 8 (Homo sapiens, UniProt P45983); assay: Inhibition of N-terminus FLAG-tagged JNK1 expressed in baculovirus expression system using [gamma-33P]-ATP measured after 60 mins by scintillation counting
[15] = target: Mitogen-activated protein kinase 14 (Homo sapiens, UniProt Q16539); assay: Inhibition of N-terminus FLAG-tagged p38alpha expressed in baculovirus expression system using [gamma-33P]-ATP measured after 60 mins by scintillation counting
Mitogen-activated protein kinase 14, sequence (Q16539 whole entry): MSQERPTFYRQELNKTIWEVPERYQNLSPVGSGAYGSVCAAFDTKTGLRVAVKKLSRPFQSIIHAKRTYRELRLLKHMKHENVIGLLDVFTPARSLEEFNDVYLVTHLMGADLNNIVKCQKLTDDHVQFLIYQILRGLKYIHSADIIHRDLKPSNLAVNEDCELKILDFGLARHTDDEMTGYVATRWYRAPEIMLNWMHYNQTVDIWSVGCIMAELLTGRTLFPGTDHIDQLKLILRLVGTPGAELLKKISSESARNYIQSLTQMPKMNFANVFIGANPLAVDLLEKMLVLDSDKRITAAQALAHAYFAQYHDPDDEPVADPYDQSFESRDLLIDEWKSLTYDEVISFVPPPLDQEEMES

[16] = target: Receptor tyrosine-protein kinase erbB-2 (Homo sapiens, UniProt P04626); assay: Inhibition of N-terminus peptide-tagged human recombinant HER2 expressed using baculovirus infection system using [gamma-33P]-ATP preincubated with compound for 5 mins measured after 10 mins by scintillation counting
Focal adhesion kinase 1 = Focal adhesion kinase 1 (Homo sapiens, UniProt Q05397); assay: Inhibition of FAK using ATP measured after 60 mins
[17] = target: Tyrosine-protein kinase Lck (Homo sapiens, UniProt P06239); assay: Inhibition of LCK using ATP preincubated with compound for 5 mins measured after 30 mins
[18] = target: Glycogen synthase kinase-3 beta (Homo sapiens, UniProt P49841); assay: Inhibition of N-terminus FLAG-tagged GSK3beta expressed in baculovirus expression system using [gamma-33P]-ATP measured after 30 mins by scintillation counting
[19] = target: Mast/stem cell growth factor receptor Kit (Homo sapiens, UniProt P10721); assay: Inhibition of c-kit using ATP measured after 20 mins
[20] = target: Dual specificity protein kinase TTK (Homo sapiens, UniProt P33981); assay: Inhibition of N-terminus FLAG-tagged TTK expressed in baculovirus expression system using [gamma-33P]-ATP measured after 60 mins by scintillation counting
[21] = Metabolic stability in human liver microsomes at 1 umol/L after 20 mins by HPLC analysis; format: ADME, Microsome; conditions: read-out: Stability
[22] = target: Inhibitor of nuclear factor kappa-B kinase subunit beta (Homo sapiens, UniProt O14920); assay: Inhibition of C-terminus FLAG-tagged IKKbeta expressed in baculovirus expression system using [gamma-33P]-ATP measured after 30 mins by scintillation counting
[23] = target: Mitogen-activated protein kinase kinase kinase 5 (Homo sapiens, UniProt Q99683); assay: Inhibition of N-terminus FLAG-tagged ASK1 expressed in baculovirus expression system using [gamma-33P]-ATP measured after 60 mins by scintillation counting
[24] = target: Serine/threonine-protein kinase PLK1 (Homo sapiens, UniProt P53350); assay: Inhibition of N-terminus FLAG-tagged PLK1 expressed in baculovirus expression system using [gamma-33P]-ATP measured after 60 mins by scintillation counting
[25] = target: Protein kinase C theta type (Homo sapiens, UniProt Q04759); assay: Inhibition of N-terminus FLAG-tagged PKCtheta expressed in baculovirus expression system using [gamma-33P]-ATP measured after 60 mins by scintillation counting
Protein kinase C theta type, sequence (Q04759 whole entry): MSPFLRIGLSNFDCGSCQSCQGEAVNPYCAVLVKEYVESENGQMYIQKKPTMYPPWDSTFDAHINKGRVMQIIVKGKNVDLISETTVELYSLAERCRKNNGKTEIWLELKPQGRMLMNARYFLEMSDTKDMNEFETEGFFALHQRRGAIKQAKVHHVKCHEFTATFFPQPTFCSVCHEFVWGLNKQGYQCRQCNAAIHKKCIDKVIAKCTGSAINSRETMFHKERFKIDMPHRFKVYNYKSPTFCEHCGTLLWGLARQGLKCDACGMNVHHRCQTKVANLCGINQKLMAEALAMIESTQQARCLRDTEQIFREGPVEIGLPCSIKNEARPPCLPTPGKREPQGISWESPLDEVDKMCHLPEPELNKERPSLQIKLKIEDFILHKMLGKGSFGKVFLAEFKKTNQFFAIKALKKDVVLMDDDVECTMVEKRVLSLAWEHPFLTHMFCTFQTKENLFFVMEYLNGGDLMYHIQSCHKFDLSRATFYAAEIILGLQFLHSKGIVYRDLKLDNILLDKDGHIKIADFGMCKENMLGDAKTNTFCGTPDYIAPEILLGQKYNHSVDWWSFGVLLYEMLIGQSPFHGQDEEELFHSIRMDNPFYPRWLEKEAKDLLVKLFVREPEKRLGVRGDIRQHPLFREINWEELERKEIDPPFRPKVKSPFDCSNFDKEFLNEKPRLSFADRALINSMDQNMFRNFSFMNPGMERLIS

[26] = target: Tyrosine-protein kinase ZAP-70 (Homo sapiens, UniProt P43403); assay: Inhibition of ZAP70 using ATP measured after 10 mins
[27] = target: Fibroblast growth factor receptor 3 (Homo sapiens, UniProt P22607); assay: Inhibition of FGFR3 using ATP preincubated with compound for 5 mins measured after 10 mins
[28] = target: Insulin-like growth factor 1 receptor (Homo sapiens, UniProt P08069); assay: Inhibition of IGFR1 using ATP measured after 20 mins
[29] = Metabolic stability in mouse liver microsomes at 1 umol/L after 20 mins by HPLC analysis; format: ADME, Microsome; conditions: read-out: Stability
[30] = target: T1, Tyrosine-protein kinase Lyn; assay: Inhibition of Lyn A using ATP preincubated with compound for 5 mins measured after 10 mins
[31] = target: Cytoplasmic tyrosine-protein kinase BMX (Homo sapiens, UniProt P51813); assay: Inhibition of BMX using ATP measured after 10 mins
Cytoplasmic tyrosine-protein kinase BMX, sequence (P51813 whole entry): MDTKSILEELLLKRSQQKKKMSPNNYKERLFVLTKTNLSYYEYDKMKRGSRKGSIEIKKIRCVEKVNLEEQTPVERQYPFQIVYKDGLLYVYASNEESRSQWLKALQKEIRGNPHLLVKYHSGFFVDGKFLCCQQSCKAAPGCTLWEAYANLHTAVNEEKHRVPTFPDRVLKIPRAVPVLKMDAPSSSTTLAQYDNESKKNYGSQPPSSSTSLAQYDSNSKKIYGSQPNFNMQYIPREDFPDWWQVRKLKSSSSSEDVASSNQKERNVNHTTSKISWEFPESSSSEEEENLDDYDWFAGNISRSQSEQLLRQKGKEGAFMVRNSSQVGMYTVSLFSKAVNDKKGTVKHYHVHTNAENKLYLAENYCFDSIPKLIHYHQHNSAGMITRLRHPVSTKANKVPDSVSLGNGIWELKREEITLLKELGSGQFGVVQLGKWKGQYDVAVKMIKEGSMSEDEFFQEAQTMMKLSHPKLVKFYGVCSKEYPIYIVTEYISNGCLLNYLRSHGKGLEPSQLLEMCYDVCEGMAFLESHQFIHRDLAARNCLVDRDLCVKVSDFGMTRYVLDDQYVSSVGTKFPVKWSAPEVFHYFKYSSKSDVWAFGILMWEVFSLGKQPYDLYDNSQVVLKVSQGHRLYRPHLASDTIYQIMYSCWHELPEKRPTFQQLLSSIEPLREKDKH

[32] = target: Vascular endothelial growth factor receptor 2 (Homo sapiens, UniProt P35968); assay: Inhibition of N-terminus FLAG-tagged VEGFR2 expressed using baculovirus infection system after 10 mins
[33] = target: Hepatocyte growth factor receptor (Homo sapiens, UniProt P08581); assay: Inhibition of c-Met using ATP preincubated with compound for 5 mins measured after 10 mins
[34] = target: Vascular endothelial growth factor receptor 1 (Homo sapiens, UniProt P17948); assay: Inhibition of VEGFR1 using ATP preincubated with compound for 5 mins measured after 5 mins

T1 sequence (P07948 whole entry): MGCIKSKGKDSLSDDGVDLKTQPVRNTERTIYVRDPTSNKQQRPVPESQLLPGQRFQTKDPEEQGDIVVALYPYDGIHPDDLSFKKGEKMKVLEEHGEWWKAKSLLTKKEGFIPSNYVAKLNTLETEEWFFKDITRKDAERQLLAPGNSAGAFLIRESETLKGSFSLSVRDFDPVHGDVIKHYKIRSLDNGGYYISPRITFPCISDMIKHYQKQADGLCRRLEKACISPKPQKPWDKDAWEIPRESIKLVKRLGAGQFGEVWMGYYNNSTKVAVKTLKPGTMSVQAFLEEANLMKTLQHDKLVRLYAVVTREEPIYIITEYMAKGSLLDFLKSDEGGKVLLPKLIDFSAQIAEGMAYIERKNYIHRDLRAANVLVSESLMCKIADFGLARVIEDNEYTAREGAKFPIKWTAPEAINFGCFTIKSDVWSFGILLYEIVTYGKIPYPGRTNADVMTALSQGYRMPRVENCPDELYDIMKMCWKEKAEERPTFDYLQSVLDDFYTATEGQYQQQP

Work on `CC(C)(N)C(=O)NCCn1ccc2ncnc(Nc3ccc(Oc4cccc5sncc45)c(Cl)c3)c21` yielded an IC50 [1] of 3 µM, an IC50 [2] of 3.9 µM and an IC50 [3] of 0.079 µM. For the same compound, the inhibition at 0.25 h, 10 µM (CYP3A4) was 21.2%, the IC50 [4] was > 10 µM and the IC50 [5] was 8.4 µM. The GI50 (BT-474) was 0.002 µM, the IC50 (Aurora kinase B) was > 10 µM and the IC50 [6] was > 10 µM. For the same compound, the IC50 (Angiopoietin-1 receptor) was 3.2 µM, the IC50 [7] was > 10 µM and the T/C (CAL-27) was -30%. For the same compound, the IC50 [8] was > 10 µM, the IC50 [9] was > 10 µM and the IC50 [10] was > 10 µM. For the same compound, the IC50 [11] was 2.1 µM, the IC50 [12] was > 10 µM and the T/C [13] was -23%. For the same compound, the IC50 [14] was > 10 µM, the IC50 [15] was > 10 µM and the IC50 [16] was 0.00098 µM. For the same compound, the IC50 (Focal adhesion kinase 1) was > 10 µM, the IC50 [17] was 1.7 µM and the IC50 [18] was > 10 µM. For the same compound, the IC50 [19] was > 10 µM, the IC50 [20] was > 10 µM and the microsomal CLint at 1 µM [21] was 88 µL/min/mg. The IC50 [22] was > 10 µM, the IC50 [23] was > 10 µM and the IC50 [24] was > 10 µM. The IC50 [25] was > 10 µM, the IC50 [26] was > 10 µM and the IC50 [27] was > 10 µM. The IC50 [28] was > 10 µM, the microsomal CLint at 1 µM [29] was 77 µL/min/mg and the IC50 [30] was 7.1 µM. The IC50 [31] was > 10 µM, the IC50 [32] was > 10 µM and the IC50 [33] was 1.8 µM. The IC50 [34] was > 10 µM.
